Screens as filed in PubChem.
Most compounds without a hit are left out; they make up all but 2.3% or so of the library.
TRPC6 act: activates the mouse TRPC6 cation channel; Q61143; HEK293-TRPC6 membrane potential dye fluorescence; active compounds read high; B-score at 10 µM; 310,000 tested, 0.13% active;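 active = B-score of the integrated fluorescence ratio above library mean plus 3 SD, and starting fluorescence ratio within library mean plus 5 SD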;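 also: higher score means more depolarization so channel activation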
TRPC6 inhibitor: blocks the mouse TRPC6 cation channel. B-score at 10 µM. AID 2553. HEK293-TRPC6, membrane potential dye, ACh-evoked depolarization; active compounds read low. Q61143. 310,000 tested, 1.1% active;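 active = B-score under library mean minus 3 SD, initial fluorescence not abnormally high, positive integrated signal ratio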;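 also: B-score derived from integrated fluorescence ratio over the kinetic read; more negative B-score means stronger inhibition of depolarization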
TRPC4 inh: inhibitors of mouse TRPC4 channel | Q9QUQ5 | HEK293 TRPC4beta/mu-opioid, DAMGO-evoked Fluo4 calcium flux; active compounds read low | B-score at 10 µM | 300,000 tested, 0.39% active;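 active = B-score over 3 SD under the library average, no early fluorescence shift, positive overall ratio signal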
Target sequence (Q9QUQ5 whole entry, looked up): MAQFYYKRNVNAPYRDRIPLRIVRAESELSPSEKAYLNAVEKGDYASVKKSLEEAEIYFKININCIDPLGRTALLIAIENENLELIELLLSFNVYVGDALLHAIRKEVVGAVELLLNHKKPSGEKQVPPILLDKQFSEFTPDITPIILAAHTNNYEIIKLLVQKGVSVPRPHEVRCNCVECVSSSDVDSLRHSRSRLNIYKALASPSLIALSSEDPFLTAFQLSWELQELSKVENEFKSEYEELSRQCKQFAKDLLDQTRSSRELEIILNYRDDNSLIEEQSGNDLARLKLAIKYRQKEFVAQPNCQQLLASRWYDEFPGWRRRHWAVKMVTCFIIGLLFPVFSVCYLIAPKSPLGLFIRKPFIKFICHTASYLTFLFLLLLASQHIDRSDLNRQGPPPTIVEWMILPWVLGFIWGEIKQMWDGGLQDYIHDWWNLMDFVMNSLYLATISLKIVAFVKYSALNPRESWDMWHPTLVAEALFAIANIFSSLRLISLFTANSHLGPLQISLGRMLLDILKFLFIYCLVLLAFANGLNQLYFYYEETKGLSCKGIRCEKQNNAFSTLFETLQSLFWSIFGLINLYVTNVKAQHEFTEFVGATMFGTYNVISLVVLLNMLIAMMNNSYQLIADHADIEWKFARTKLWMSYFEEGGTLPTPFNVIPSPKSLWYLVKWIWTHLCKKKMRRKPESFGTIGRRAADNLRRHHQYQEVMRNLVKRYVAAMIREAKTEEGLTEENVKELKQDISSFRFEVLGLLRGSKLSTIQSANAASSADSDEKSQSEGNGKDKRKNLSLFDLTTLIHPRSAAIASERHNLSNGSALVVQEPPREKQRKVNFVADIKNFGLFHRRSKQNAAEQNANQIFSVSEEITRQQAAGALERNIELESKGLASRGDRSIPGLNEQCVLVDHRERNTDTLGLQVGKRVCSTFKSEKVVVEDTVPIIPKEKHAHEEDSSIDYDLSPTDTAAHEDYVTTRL
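Material: HEK293 cells with stable TRPC4beta plus mu-opioid receptor expression; probe or stimulus: DAMGO in two steps, submaximal then maximal; technique: Fluo4 calcium fluorescence by kinetic imaging, 5 s 1 Hz baseline; measure: integrated fluorescence ratio relative to baseline, converted to per-well B score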
TRPC4 PAM: allosterically enhances the mouse TRPC4 cation channel | Q9QUQ5 | HEK293 TRPC4beta/mu-opioid, DAMGO EC20, Fluo-4 Ca2+ flux; active compounds read high | B-score at 10 µM | 310,000 tested, 0.42% active;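 active = B-score of calcium response area above 5 SD of library B-scores, with initial fluorescence ratio within 5 SD of library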;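 also: B-score of integrated fluorescence ratio over time as area under calcium response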
TRPC4 act: TRPC4 (mouse) channel activation | Q9QUQ5 | HEK293 TRPC4beta/mu-opioid, Fluo4 calcium fluorescence; active compounds read high | B-score at 10 µM | 310,000 tested, 0.49% active;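 active = B-score above 5 SD of library B-scores, and initial fluorescence ratio not above library mean plus 5 SD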;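 also: positive B-score marks a calcium rise read as TRPC4 activation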
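Test system: HEK293 cells stably co-expressing mouse TRPC4beta and mu-opioid receptor | Schedule: Fluo4 dye loading 45 min at room temperature, 110 s recording | Measured by: Kinetic Fluo4 calcium fluorescence, 5 s baseline at 1 Hz | Evaluation: B score of integrated ratio | Controls: Buffer (low) and maximal DAMGO (high)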
TRPC4 spec 2: second check of whether TRPC6 inhibitors also affect mouse TRPC4 | shares compounds with TRPC6 inhibitor | HEK293 TRPC4/MOR, membrane potential dye fluorescence; channel activated by saturating DAMGO dose | inhibition, % at 10 µM | 920 tested, 42% active | AID 2776;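 active = compounds whose fluorescence signal differed from control wells by over 3 SD, either direction, in both duplicate plates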
TRPC4 spec: mouse TRPC4 off-target activity of TRPC6 inhibitors; HEK293 TRPC4/mu-opioid, membrane potential fluorescence; activity change, negative = inhibition, % at 10 µM; shares compounds with TRPC6 inhibitor; AID 2777; 920 tested, 61% active;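 active = rise or fall in signal beyond 3 SD of buffer-only wells in both replicate plates, either sign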;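 also: integrated kinetic ratio of fluorescence range over baseline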
HEK293 MPD ctr 2-1: second counter-screen for TRPC6 inhibitors: parental HEK293 cells. signal change vs control, % at 10 µM. 920 tested, 31% active. shares compounds with TRPC6 inhibitor. parental HEK293 membrane potential dye fluorescence; maximal acetylcholine challenge after compound addition;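 active = membrane potential signal moving either way by over 3 SD of the maximum-effect control, in both duplicate plates, meaning non-specific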
HEK293 MPD ctr-1: checks TRPC6 inhibitor effects in parental HEK293 cells | membrane potential signal change, % at 10 µM | AID 2780 | parental HEK293 membrane potential dye fluorescence | 920 tested, 60% active | shares compounds with TRPC6 inhibitor;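 active = membrane potential signal shifting up or down by more than 3 SD of buffer-only wells, on both duplicate plates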
HEK293 MPD ctr-2: checks TRPC6 modulator effects in parental HEK293 cells; shares compounds with TRPC6 inhibitor; 2,400 tested, 51% active; membrane potential signal change, % at 10 µM; membrane potential dye fluorescence;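 active = membrane potential signal moves up or down beyond 5 SD from buffer-only wells, on both duplicate plates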
HEK293 MPD ctr 2-2: second check of TRPC6 modulator effects in parental HEK293 cells; shares compounds with TRPC6 inhibitor; membrane potential dye fluorescence; after compound, maximal acetylcholine stimulation; inhibition, % at 10 µM; 2,400 tested, 14% active;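 active = membrane potential signal drops by more than 5 SD from the mean control signal, in both duplicate plates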;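 also: plate controls were acetylcholine ECmax control wells for no effect and buffer only wells for full effect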
TRPC4/MOR mod: selectivity of TRPC6 modulators against mouse TRPC4. shares compounds with TRPC6 inhibitor. 2,400 tested, 69% active. percent change from control (negative = decrease, positive = increase), % at 10 µM. HEK293 TRPC4/mu-opioid, membrane potential fluorescence;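 active = membrane potential signal moved up or down beyond 5 SD of buffer control wells, in both duplicate plates, actives on both sides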;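 also: plate controls were assay buffer wells for no effect and DAMGO maximal-effect wells for full effect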
TRPC4 ctr inh 2: second selectivity test of TRPC6 modulators against mouse TRPC4; shares compounds with TRPC6 inhibitor; HEK293 TRPC4/mu-opioid, membrane potential dye fluorescence; stimulated with maximal-effect DAMGO; inhibition, % at 10 µM; 2,400 tested, 55% active; AID 488928;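 active = drop in membrane potential signal beyond 5 SD of the control wells in both duplicate plates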;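 also: TRPC4 counter screen for TRPC6 hits run under conditions tuned for TRPC6 not TRPC4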
TRPC6 block conf: confirmation of mouse TRPC6 inhibitors. shares compounds with TRPC6 inhibitor. 3,300 tested, 43% active. HEK293-TRPC6, membrane potential dye, ACh-evoked depolarization. AID 488960. inhibition, % at 10 µM;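 active = fluorescence ratio falls more than 5 SD below the full-stimulation control mean, in both duplicate runs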;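 also: integrated fluorescence ratio of peak minus minimum over baseline after agonist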
TRPC6 act conf: confirmation of mouse TRPC6 activators; AID 488961; 2,800 tested, 11% active; activation, % at 10 µM; shares compounds with TRPC6 inhibitor; HEK293-TRPC6 membrane potential dye fluorescence, FDSS;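 active = ratio signal rise beyond 5 SD above unstimulated control wells' mean, seen in both duplicate runs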;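 also: plate controls were buffer EC0 wells for no effect and acetylcholine ECmax response for full effect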
An asterisk follows results filed as active; i = inactive; / = no result shown.

SMILES	TRPC6 act	TRPC6 inhibitor	TRPC4 inh	TRPC4 PAM	TRPC4 act	HEK293 MPD ctr-2	HEK293 MPD ctr 2-2	TRPC4/MOR mod	TRPC4 ctr inh 2	TRPC6 block conf	TRPC6 act conf	others
C/C(CC(c1ccccc1)c1c(O)c2ccccc2oc1=O)=N\Nc1ccc([N+](=O)[O-])cc1[N+](=O)[O-] (stereo not given)	i	i	i	i	i	/	/	/	/	/	/
Cc1ccc2c(c1)[C@@H]1CN(C)CC[C@@H]1N2C(=O)Nc1cccc(C(F)(F)F)c1	i	-5.9*	i	i	i	i	i	-14%*	47%*	i	i
CSc1ncc(CN2CCCC(C(=O)c3ccccc3SC)C2)cn1 (stereo not given)	i	i	i	i	i	/	/	/	/	/	/
COc1ccc2ccccc2c1CNCCc1ccccc1	i	-7.8*	i	i	i	/	/	/	/	66%*	/	TRPC4 spec 2=i;TRPC4 spec=16%*;HEK293 MPD ctr 2-1=i;HEK293 MPD ctr-1=5.0%*
COc1ccc(-c2cc(=Nc3ccccc3)c3cc(C)ccc3o2)cc1	i	-7.7*	i	i	i	/	/	/	/	i	i	TRPC4 spec 2=i;TRPC4 spec=-18%*;HEK293 MPD ctr 2-1=i;HEK293 MPD ctr-1=-198%*
CC[C@]12C=CCN3CCC4(c5cc(Br)c(OC)cc5N(C)C4[C@@](O)(C(=O)OC)[C@@H]1OC(C)=O)C32 (stereo not given in full)	i	i	i	i	i	/	/	/	/	/	/
Cc1ccc(C(=O)Nc2ccc(-n3ccnc3P(=O)(O)c3ccccc3)cc2)cc1	i	i	i	i	i	/	/	/	/	/	/
CC(Cc1ccccc1Sc1ccccc1O)N(C)C (stereo not given)	i	-9.4*	-7*	i	i	/	/	/	/	i	/	TRPC4 spec 2=37%*;TRPC4 spec=55%*;HEK293 MPD ctr 2-1=i;HEK293 MPD ctr-1=12%*
CCNCCNc1ccc([N+](=O)[O-])c2cccnc12	i	-5.9*	i	18*	i	-288%*	i	-40%*	54%*	72%*	i
O=P(Nc1cccnc1)(Oc1ccccc1Cl)Oc1ccccc1Cl	i	i	i	i	i	/	/	/	/	/	/
O=C(NC1CN2CCC1CC2)c1cc(Cl)c([N+](=O)[O-])c2nc[nH]c12 (stereo not given)	i	-5.9*	i	i	i	-218%*	i	-33%*	i	i	i
CCC[N+]12CCC(CC1)C(C(O)(c1ccccc1)c1ccccc1)C2 (stereo not given)	i	i	i	i	i	/	/	/	/	/	/
c1ccc(C(OCCN2CCNCC2)c2ccccc2)cc1	i	i	i	i	i	/	/	/	/	/	/
CC[n+]1c(/C=C/N(C)c2ccccc2)sc2ccc(Cl)cc21	i	-6.3*	i	i	i	i	96%*	i	36%*	46%*	i
CN1CCC(OC(=O)C2c3ccccc3Oc3ccccc32)CC1	i	-6.8*	i	i	i	/	/	/	/	67%*	/	TRPC4 spec 2=i;TRPC4 spec=4.7%*;HEK293 MPD ctr 2-1=i;HEK293 MPD ctr-1=8.4%*
OC(Cc1ccccc1)(c1ccccc1)C1CN2CCC1CC2 (stereo not given)	i	-5.4*	i	i	i	152%*	i	33%*	i	52%*	/
COc1ccc(CCC(=O)NCCc2cnc[nH]2)cc1	i	i	i	i	i	/	/	/	/	/	/
O=C1N(c2nncs2)CCN1[N+](=O)[O-]	i	i	i	i	i	/	/	/	/	/	/
Cc1ccc(OP(=O)(O)Oc2ccc(C)cc2)cc1	i	-6.5*	i	i	i	i	i	i	i	i	/
CN1CCC(N(C)c2nc(-c3ccccc3)nc3ccccc23)CC1	i	-7.6*	i	15*	i	-306%*	88%*	-54%*	66%*	74%*	i
Cc1cccc(CNCCc2ccccc2)n1	i	i	i	i	i	/	/	/	/	/	/
COC(=O)c1c(C)[nH]c(C(=O)C(Cc2ccccc2)N(C)C)c1C (stereo not given)	i	i	i	i	i	/	/	/	/	/	/
C=CCn1c(O)c(C(C)=NCCN2CCOCC2)c(=O)[nH]c1=O	i	i	i	i	i	/	/	/	/	/	/
C[C@H]1OC[C@@H](C[N+](C)(C)C)O1	i	-6.7*	i	i	88*	/	/	/	/	70%*	/	TRPC4 spec 2=i;TRPC4 spec=34%*;HEK293 MPD ctr 2-1=i;HEK293 MPD ctr-1=4.8%*
Cn1c(O)c(/C=C2\N=c3ccccc3=C2CCNC(=S)NC2CC2)c(=O)n(C)c1=O	i	i	i	i	i	/	/	/	/	/	/
CCN(CC)C(=O)c1ccc2c(c1)C1C=CCC1C(C(=O)O)N2 (stereo not given)	i	i	i	i	i	/	/	/	/	/	/
O=P(NCc1ccccc1)(Oc1ccccc1)Oc1ccccc1	i	i	i	i	i	/	/	/	/	/	/
COc1cc2c(cc1OC)-c1c(OC)c(OC)cc3c1C(C2)N(C)CC3 (stereo not given)	i	-5.4*	i	i	i	-234%*	i	-44%*	51%*	53%*	i
N#CC(C#N)=C(C#N)c1ccc(Nc2ccccc2)cc1	i	-8.5*	i	i	i	/	/	/	/	i	i	TRPC4 spec 2=i;TRPC4 spec=-10%*;HEK293 MPD ctr 2-1=i;HEK293 MPD ctr-1=i
